SENP6 block: SENP6 protease inhibitors, primary screen, biochemical, luminescence, uHTS; actives 1.8% (n = 330,000); inhibition, % at 10 µM; Sentrin-specific protease 6 (Homo sapiens), Q9GZR1; Recombinant SENP6 catalytic domain, aminoluciferin luminescence; AID 2599, 2010;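 active = inhibition above about 50% at the single tested dose, limit read from the data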;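 note: plate controls were DMSO wells with enzyme for no effect and DMSO wells lacking enzyme for full effect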
Target sequence (Q9GZR1 628-1112 limits assumed): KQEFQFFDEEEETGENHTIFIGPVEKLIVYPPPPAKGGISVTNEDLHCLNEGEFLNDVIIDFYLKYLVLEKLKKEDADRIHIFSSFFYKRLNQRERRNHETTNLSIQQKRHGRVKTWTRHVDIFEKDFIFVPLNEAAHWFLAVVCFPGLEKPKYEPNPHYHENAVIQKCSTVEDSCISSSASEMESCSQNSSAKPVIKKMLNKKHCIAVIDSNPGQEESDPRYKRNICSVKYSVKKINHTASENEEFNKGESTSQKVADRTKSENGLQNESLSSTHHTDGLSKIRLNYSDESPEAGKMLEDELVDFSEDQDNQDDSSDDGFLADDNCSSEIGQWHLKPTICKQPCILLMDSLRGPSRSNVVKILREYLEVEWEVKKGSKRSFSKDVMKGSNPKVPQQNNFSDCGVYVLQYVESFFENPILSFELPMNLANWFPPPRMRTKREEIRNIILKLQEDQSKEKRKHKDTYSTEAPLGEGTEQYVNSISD
SENP8 block-1: SENP8 protease inhibitors, primary screen, biochemical, luminescence. purified SENP8, Z-RLRGG-aminoluciferin cleavage. inhibition, % at 10 µM. AID 2540, 2010. actives 1.2% (n = 330,000); in the data active = inhibition above about 50%
Platelet DG rel: inhibitors of platelet dense granule secretion, primary screen, cell-based, MLPCN, human platelets; human platelet-rich plasma, SFLLRN dense granule ATP release, luminescence; inhibition, %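 (compounds screened at 7.5 µM in platelet-rich plasma)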; actives 0.22% (n = 300,000);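 active = mean replicate score, as percent of positive control, at or above 50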
SENP7 block: SENP7 protease inhibitors, primary screen, biochemical, luminescence, uHTS. inhibition, % at 5 µM. AID 434973, 2010. Sentrin-specific protease 7 (Homo sapiens), Q9BQF6. recombinant SENP7, Z-RLRGG-aminoluciferin luminescence, 40 min. actives 1.5% (n = 330,000);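 active = inhibition above about 50% at the single test dose, limit read from the data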;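 note: plate controls were DMSO with enzyme for no effect and no enzyme buffer wells for full effect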
SENP8 block-2: human SENP8 protease inhibitors, primary screen, biochemical, fluorescence, Nedd8 protein substrate, uHTS | Sentrin-specific protease 8 (Homo sapiens), Q96LD8 | recombinant SENP8 | inhibition, % at 20 µM | actives 0.64% (n = 360,000) | AID 602440, 2012; in the data active = inhibition mostly above about 40%, no sharp cut-off; inactive = mostly below about 27%
SENP1 inh: human SENP1 catalytic domain inhibitors, primary screen, biochemical, FRET, uHTS | Sentrin-specific protease 1 (Homo sapiens), Q9P0U3 | recombinant SENP1 catalytic domain, CyPet-SUMO1-YPet FRET cleavage | inhibition, % at 10 µM | actives 0.21% (n = 360,000) | AID 624204, 2012;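 active = inhibition at least 30% at 10 µM, raw YFP signal under a set limit, fluorescence ratio 0.5 to 1.5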;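 note: 0% = enzyme with DMSO and 100% = no enzyme wells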
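material = recombinant human SENP1 catalytic domain, His6-tagged | quantity = 20 pM enzyme | reagent = 25 nM SUMO1 FRET substrate | compound dosing = 10 µM single point, 0.5% DMSO | timing = 50 min enzyme reaction, room temperature, light-protected | detection = FRET, CFP and YFP emission | control set = no-enzyme low, enzyme-DMSO high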
SENP8 conf: SENP8 protease inhibitors, retest, confirmation, biochemical, luminescence, single concentration | inhibition, % at 12.5 µM | shares compounds with SENP7 block | actives 40% (n = 6,200) | AID 488912, 2010 | Recombinant SENP8, Z-RLRGG-aminoluciferin luminescence, 60 min;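 active = mean inhibition across replicates above about 50%, limit read from the data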
SENP6 confirm: SENP6 protease inhibitors, confirmation, biochemical, luminescence, single concentration; recombinant SENP6, Z-RLRGG-aminoluciferin luminescence; actives 58% (n = 6,200); inhibition, % at 12.5 µM; shares compounds with SENP7 block
SENP7 conf: SENP7 protease inhibitors, retest, confirmation, biochemical, luminescence, single concentration; inhibition, % at 12.5 µM; shares compounds with SENP7 block; AID 488917, 2010; actives 69% (n = 6,200); recombinant SENP7, Z-RLRGG-aminoluciferin luminescence, 40 min
Casp3 SENP sel: caspase-3 protease inhibitors, confirmation, selectivity assay for SENP inhibitor project, biochemical, single concentration; shares compounds with SENP7 block; inhibition, % at 12.5 µM; actives 60% (n = 6,200); purified caspase-3, Z-DEVD-aminoluciferin luminescence, 60 min;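 active = mean inhibition above about 50%, limit read from the data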;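 note: plate controls were enzyme with DMSO for no effect and wells without caspase-3 for full effect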
SENP luc ctr: luminescence interference (SENP counter-screen). shares compounds with SENP7 block. Pre-incubated SENP8/Z-RLRGG-aminoluciferin, luciferase luminescence interference. inhibition, % at 12.5 µM. actives 39% (n = 6,200);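 active = mean inhibition above about 50% when retested at one dose, limit read from the data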;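 note: plate controls were DMSO wells with completed reaction for no effect and substrate without enzyme for full effect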
Starred values were filed as active, the others as inactive; . = no result shown. Only some compounds are listed: those with a hit (about 2.6% of all), similar ones and a draw of the others.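 Rule for the calls, unless noted: active = mean inhibition above about 50% in the one-dose retest (limit read from the data); inactive = the rest.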

SMILES	SENP6 block	SENP8 block-1	Platelet DG rel	SENP7 block	SENP8 block-2	SENP1 inh	SENP8 conf	SENP6 confirm	SENP7 conf	Casp3 SENP sel	SENP luc ctr
CC(C)C1N(C(N)=S)N=CC1(C)C (stereo not given)	-4	-6	-9	6	37	4	.	.	.	.	.
O=c1c(Cl)c(N2CCCCC2)cnn1-c1nc2ccccc2[nH]1	97*	89*	27	97*	-11	0	96*	96*	102*	98*	6
COC(=O)c1cc(=O)n2c(sc3ccccc32)c1C#N	-22	-6	-5	8	-409	-31	.	.	.	.	.
COC(=O)c1ccc(NC(=O)Nc2ccc(F)cc2)cc1	68*	46	24	49	6	1	42	42	80*	48	62*
CNC(=O)c1c(NC(=O)CCS(=O)(=O)c2ccc(Cl)cc2)sc2c1CCN(C(=O)OC)C2	3	-3	9	-2	-64	-63	.	.	.	.	.
COc1ccc(-c2nc(C3CCCCC3)no2)cc1OC	1	-23	-2	1	27	2	.	.	.	.	.
O=C1N/C(=C\c2ccccc2)c2ccccc21	14	-19	2	1	-130	1	.	.	.	.	.
COc1ccc(C)cc1C(=O)CCC(=O)NCCc1ccc(S(N)(=O)=O)cc1	-4	7	19	1	-1	-2	.	.	.	.	.
COc1ccc(/C=C2\COc3ccccc3C2=O)c(OC)c1	3	-37	10	-27	-7	-31	.	.	.	.	.
CCC(=O)Nc1ccc(Oc2ccc(NC(=O)CC)c(NC(=O)CC)c2)cc1	-7	3	-9	8	-3	-1	.	.	.	.	.
COC/C=C/C1=CC2=CC(=O)C(C)(OC(=O)c3cnc4ccccc4n3)C(=O)C2=CN1c1ccc(CO)cc1 (stereo not given)	-55	-3	-5	12	.	.	.	.	.	.	.
CCC(=O)Oc1ccc(-c2nc(-c3cccnc3)no2)cc1	97*	97*	81*	99*	25	2	99*	100*	103*	99*	98*
O=C1Nc2ccccc2SC1c1ccccc1 (stereo not given)	.	.	3	.	11	3	.	.	.	.	.
COc1cccc(NC(=O)c2ccccc2F)c1	51*	49	.	45	-7	2	25	19	67*	72*	53*
Cc1ccc(-c2nc3n(n2)Cc2ccccc2-3)cc1	97*	96*	18	99*	14	1	80*	91*	103*	98*	68*
Cc1cc(C(=O)Nc2ccc3c(c2)OCCO3)ccc1[N+](=O)[O-]	84*	77*	10	92*	20	2	10	57*	94*	81*	12
O=C(NCCO)C(=O)NCC(c1cccs1)S(=O)(=O)c1ccc(F)cc1 (stereo not given)	.	.	.	.	17	2	.	.	.	.	.
CC(=O)N(C)c1ccc(NC(=O)Nc2ccccc2C)cc1	63*	33	14	58*	16	1	40	41	79*	83*	63*
CC(=O)NC(Cc1c[nH]c2ccccc12)C(=O)N1CCN(S(=O)(=O)c2ccccc2)CC1 (stereo not given)	0	-5	.	3	3	2	.	.	.	.	.
CCc1noc(C)c1C(=O)Nc1nc2ccc(S(C)(=O)=O)cc2s1	41	4	6	25	-262	-7	.	.	.	.	.
Cc1ccc(OCc2nc3ccccc3[nH]2)cc1	45	61*	-2	68*	4	1	52*	53*	78*	70*	61*
O=C(Nc1nc2c(F)cc(F)cc2s1)c1ccc([N+](=O)[O-])o1	73*	69*	3	32	6	-9	-24	-13	-3	-5	-3
C(=N\N=C\c1ccccc1)/c1ccccc1	83*	65*	-4	69*	5	3	-2	67*	94*	62*	10
O=C(Nc1ccc(CN2CCOCC2)cc1)c1cc2ccccc2o1	-8	-2	-3	9	3	1	.	.	.	.	.
CCOc1ccc(NC(=O)Nc2cccnc2)cc1	60*	22	28	58*	18	2	22	24	75*	74*	47
SMILES	SENP6 block	SENP8 block-1	Platelet DG rel	SENP7 block	SENP8 block-2	SENP1 inh	SENP8 conf	SENP6 confirm	SENP7 conf	Casp3 SENP sel	SENP luc ctr
O=C(NNc1nc2ccccc2o1)c1ccccc1	64*	53*	3	0	2	2	16	69*	48	71*	44
COc1ccc(N/C=C\C(=O)c2ccc3c(c2)OCO3)cc1	76*	51*	15	78*	-147	-19	15	44	65*	54*	22
O=C(Nc1ccc2ccccc2c1)c1cccc([N+](=O)[O-])c1	-17	-5	13	19	20	1	.	.	.	.	.
Cc1cc(O)cc2c1C(=O)/C(=C/c1ccco1)O2	67*	63*	14	2	-71	-21	85*	87*	98*	90*	89*
CCOc1ccc(C(=O)Nc2cc(NC(=O)c3ccc(OCC)c(Cl)c3)cc(C(=O)O)c2)cc1Cl	-7	3	-1	5	3	-1	.	.	.	.	.
O=C(NC(=Nc1nc2ccccc2o1)NC(=O)c1ccccc1)c1ccccc1	-2	-2	3	-2	-351	-1	.	.	.	.	.
COc1ccc(OC)c(C(=O)c2ccc(C(=O)Nc3ccc4ccccc4c3)cc2)c1	-5	-1	-7	5	20	4	.	.	.	.	.
CCN(CC)c1ccc(/C=N/NC(=O)c2ccco2)c(O)c1	59*	30	21	63*	-450	-33	37	59*	86*	60*	65*
